Among the data in ChEMBL document CHEMBL4725371, “A Novel Redox Modulator Induces a GPX4-Mediated Cell Death That Is Dependent on Iron and Reactive Oxygen Species” (J Med Chem, 2020) are Activity, inhibition and concentration values, retold here.

The subject of data set [1] is MIA PaCa-2. Put plainly: Induction of reactive oxygen species in human MIA PaCa-2 cells assessed as reduction in GSH to GSSG ratio at 1.5 to 6 uM measured after 2 to 4 hrs by GSH/GSSG-glo assay. Format: functional, cell-based. The settings on record: dose microM 1.5-6, time hrs 2-4. The method, boiled down:
(§1)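 GSH/GSSG-Glo luminescent assay: 15,000–20,000 MIA PaCa-2 cells per well, attached overnight, treated 2 h and 4 h. Cells were lysed with total or oxidized glutathione reagent, then luciferin generation (30 min, room temperature) and detection reagents added. Luminescence was read after 15 min. Ratio was computed from net RLU as (total − GSSG)/(GSSG/2).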

Data set [2] relates to MIA PaCa-2. Description: Synergistic inhibition of colony formation in human MIA PaCa-2 cells at 0.25 to 0.5 uM measured after 24 hrs in presence of napabucasin by crystal violet staining based assay. Format: functional, cell-based. The settings on record: dose microM 0.25-0.5, time 24.0 hrs. The method, boiled down: (§2)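 Colony formation in 96-well plates seeded at 300 (MIA PaCa-2) or 600 (PANC-1) cells/well. Napabucasin, As2O3 or olaparib added 1 h before test compound; drugs on cells 24 h. Plates kept until controls were 80–90% confluent (7–9 days), then stained with 0.05% crystal violet and quantified. Synergy scored by HSA and Bliss models.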

The test system of data set [3] is PANC-1. Put plainly: Synergistic inhibition of colony formation in human PANC-1 cells at 0.125 to 0.5 uM measured after 24 hrs in presence of napabucasin by crystal violet staining based assay. The data set is classed as functional, cell-based. As to conditions: dose microM 0.125-0.5, time 24.0 hrs. The essentials: as §2
For data set [4], the system named is MIA PaCa-2. Description: Induction of reactive oxygen species in human MIA PaCa-2 cells at 5 to 10 uM measured up to 4 hrs by CM-H2DCFDA dye based fluorescence assay. Format: functional, cell-based. The settings on record: dose microM 5-10, time hrs <=4, TDE = time-dependent effect. The essentials: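 1.8 × 10⁴ cells per well were attached overnight, then loaded with 10 μM CM-H2DCFDA in HBSS for 40 min at 37 °C and washed. Compounds were added in HBSS. Fluorescence was read at Ex 483 / Em 530 nm. TBHP was the positive control. NAC at 3 mM was used where stated.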

In another data set the test system is CT26. Description: Antitumor activity against mouse CT26 cells implanted in Balb/c mouse assessed as tumor shrinkage at 20 mg/kg, ip. The data set is classed as functional, organism-based. The essentials:
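Female Balb/c mice aged 5–6 weeks, implanted subcutaneously in right flank with 1 × 10⁶ CT-26 cells in DPBS. Dosing began 7 days later with randomisation (n = 5/group, mean tumour 97–117 mm³). IV dosing was 3 times weekly and IP dosing was given. Vehicle control given daily IP. Mice were euthanised four hours post-dose after 17 days of dosing.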

For data set [5], the system named is MIA PaCa-2. Description: Effect on glutathione level in human MIA PaCa-2 cells at 1.5 to 6 uM measured after 2 to 4 hrs by GSH/GSSG-glo assay. The data set is classed as functional, cell-based. The settings on record: dose microM 1.5-6, time hrs 2-4. The essentials: as §1
The test system of data set [6] is MIA PaCa-2. Description: Cytotoxicity against human MIA PaCa-2 cells transfected with GPX4 siRNA measured after 72 hrs by MTT assay. Format: functional, cell-based.
Data set [7] can be described thus: Plasma concentration in CD-1 mouse at 20 mg/kg, po measured after 7 hrs by LC-MS/MS analysis. The data set is classed as ADME, organism-based. The essentials: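 CD-1 mice dosed IP at 10 mg/kg or PO at 20 mg/kg, n=2 per route. Blood taken with heparinized pipettes at 0.5, 2, 4 and 7 h and spun at 15,000 rpm for 10 min. Plasma stored at −80 °C, then measured by LC-MS/MS.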

Data set [8] relates to MIA PaCa-2. Put plainly: Down regulation of PNPT1 expression in human MIA PaCa-2 cells at 3 times IC50 measured after 4 hrs in presence of NQO1 inhibitor dicoumarol by proteomics analysis. The data set is classed as functional, cell-based.
The subject of data set [9] is PANC-1. Description: Down regulation of LRPPRC expression in human PANC-1 cells at 3 times IC50 measured after 1 to 24 hrs by proteomics analysis. The settings on record: time hrs 1-24. Format: functional, cell-based.

The source made the active and inactive calls. The rule behind the calls is not given here.

`CN1CCN(c2ccc(NC3=CC(=O)c4ncncc4C3=O)cc2)CC1`: the outcome in the data set with MIA PaCa-2 [1] and in the data set with CT26 was Active. For the same compound, the inhibition result in the data set on MIA PaCa-2 [2] and with PANC-1 [3] was “Active” in each case. In the data set with MIA PaCa-2 [4], the Activity entry is “Tde”. For the same compound, the result in the data set on MIA PaCa-2 [5], with MIA PaCa-2 [6], in the data set on MIA PaCa-2 [8] and in the data set on PANC-1 [9] was inactive. The same compound gave a concentration at 7 h in data set [7] of 23.3 ng/mL.
